Compound activity as filed in PubChem BioAssay.
TRPC6 inhibitor = mouse TRPC6 channel inhibitors, primary screen, cell-based, HEK293, membrane potential dye; B-score at 10 µM; 310,000 compounds, 1.1% hits; ACh-evoked depolarization; active compounds read low; Short transient receptor potential channel 6 (Mus musculus), Q61143;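 active means B-score under library mean minus 3 SD, initial fluorescence not abnormally high, positive integrated signal ratio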;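 further: B-score derived from integrated fluorescence ratio over the kinetic read; more negative B-score means stronger inhibition of depolarization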
TRPC4 block = inhibitors of mouse TRPC4 channel, primary screen, Fluo4 calcium, HEK293 TRPC4beta/mu-opioid cells; DAMGO-evoked Fluo4 calcium flux; active compounds read low; 300,000 compounds, 0.39% hits; B-score at 10 µM; AID 2247, 2010;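 active means B-score over 3 SD under the library average, no early fluorescence shift, positive overall ratio signal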
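test system = HEK293 cells with stable TRPC4beta plus mu-opioid receptor expression | detection = Fluo4 Ca2+ flux fluorescence | read-out = integrated fluorescence ratio relative to baseline, converted to per-well B score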
FID counter = compounds displacing fluorescent DNA intercalator, primary screen, artefact control for HCV NS3 helicase inhibitor project, biochemical, FID fluorescence. 290,000 compounds, 0.17% hits. AID 1845, 2009. DNA fluorescent intercalator displacement. inhibition, % at 7.9 µM; in the data active means inhibition above about 37%;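 further: higher means more ethidium bromide displaced from hairpin DNA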
TRPC4 potent = positive allosteric modulators of TRPC4, primary screen, cell-based, mouse TRPC4beta, HEK293 mu-opioid, Fluo-4 calcium. DAMGO EC20, Fluo-4 Ca2+ flux; active compounds read high. 310,000 compounds, 0.42% hits. B-score at 10 µM. Short transient receptor potential channel 4 (Mus musculus), Q9QUQ5;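 active means B-score of calcium response area above 5 SD of library B-scores, with initial fluorescence ratio within 5 SD of library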
TRPC6 activator = mouse TRPC6 channel activators, primary screen, cell-based, HEK293, membrane potential dye | HEK293-TRPC6 membrane potential dye fluorescence; active compounds read high | B-score at 10 µM | 310,000 compounds, 0.13% hits | AID 2550, 2010;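 active means B-score of the integrated fluorescence ratio above library mean plus 3 SD, and starting fluorescence ratio within library mean plus 5 SD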;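 further: higher score means more depolarization so channel activation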
TRPC4 agonist = activators of mouse TRPC4 channel, primary screen, Fluo4 calcium, HEK293 TRPC4beta/mu-opioid cells | Short transient receptor potential channel 4 (Mus musculus), Q9QUQ5 | Fluo4 calcium fluorescence; active compounds read high | B-score at 10 µM | 310,000 compounds, 0.49% hits;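 active means B-score above 5 SD of library B-scores, and initial fluorescence ratio not above library mean plus 5 SD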;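 further: positive B-score marks a calcium rise read as TRPC4 activation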
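Assay system: HEK293 stable line with TRPC4beta plus mu-opioid receptor; schedule: 45 min room-temperature Fluo4 loading, 110 s read; technique: kinetic Fluo4 calcium fluorescence; evaluation: integrated baseline-normalised fluorescence ratio, converted to per-well B score; controls: buffer (low) and maximal DAMGO (high)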
TRPC4 spec 2 = second check of whether TRPC6 inhibitors also affect mouse TRPC4. shares compounds with TRPC6 inhibitor. 920 compounds, 42% hits. inhibition, % at 10 µM. AID 2776. HEK293 TRPC4/MOR, membrane potential dye fluorescence; channel activated by saturating DAMGO dose;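 active means compounds whose fluorescence signal differed from control wells by over 3 SD, either direction, in both duplicate plates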
TRPC4 spec = mouse TRPC4 modulation by TRPC6 hits, confirmation, selectivity assay for TRPC6 inhibitor project, cell-based, HEK293 TRPC4/mu-opioid, membrane potential dye; AID 2777, 2010; shares compounds with TRPC6 inhibitor; 920 compounds, 61% hits; activity change, negative = inhibition, % at 10 µM; membrane potential fluorescence;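 active means rise or fall in signal beyond 3 SD of buffer-only wells in both replicate plates, either sign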;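 further: integrated kinetic ratio of fluorescence range over baseline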
HEK293 MPD ctr 2-1 = nonspecific membrane potential effects, parental HEK293, confirmation, counter-screen for TRPC6 inhibitor project, cell-based, second counter screen; shares compounds with TRPC6 inhibitor; parental HEK293 membrane potential dye fluorescence; maximal acetylcholine challenge after compound addition; signal change vs control, % at 10 µM; 920 compounds, 31% hits;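 active means membrane potential signal moving either way by over 3 SD of the maximum-effect control, in both duplicate plates, meaning non-specific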
HEK293 MPD ctr-1 = membrane potential modulation in parental HEK293, confirmation, counter-screen for TRPC6 inhibitor project, cell-based; shares compounds with TRPC6 inhibitor; parental HEK293 membrane potential dye fluorescence; membrane potential signal change, % at 10 µM; 920 compounds, 60% hits;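 active means membrane potential signal shifting up or down by more than 3 SD of buffer-only wells, on both duplicate plates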
HEK293 MPD ctr-2 = parental HEK293 membrane potential modulation, confirmation, counter-screen for TRPC6 modulator project, cell-based | shares compounds with TRPC6 inhibitor | membrane potential dye fluorescence | membrane potential signal change, % at 10 µM | 2,400 compounds, 51% hits | AID 488924, 2010;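 active means membrane potential signal moves up or down beyond 5 SD from buffer-only wells, on both duplicate plates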
HEK293 MPD ctr 2-2 = second check of TRPC6 modulator effects in parental HEK293 cells. 2,400 compounds, 14% hits. AID 488926. inhibition, % at 10 µM. shares compounds with TRPC6 inhibitor. membrane potential dye fluorescence; after compound, maximal acetylcholine stimulation;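 active means membrane potential signal drops by more than 5 SD from the mean control signal, in both duplicate plates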
TRPC4 ctr mod = TRPC4 modulation by TRPC6 hit compounds, confirmation, selectivity assay for TRPC6 modulator project, cell-based, HEK293 TRPC4/mu-opioid, membrane potential dye, mouse | percent change from control (negative = decrease, positive = increase), % at 10 µM | membrane potential fluorescence | 2,400 compounds, 69% hits | shares compounds with TRPC6 inhibitor | AID 488927, 2010;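 active means membrane potential signal moved up or down beyond 5 SD of buffer control wells, in both duplicate plates, actives on both sides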
TRPC4/MOR inh 2 = second check of whether TRPC6 modulators also affect mouse TRPC4; shares compounds with TRPC6 inhibitor; HEK293 TRPC4/mu-opioid, membrane potential dye fluorescence; stimulated with maximal-effect DAMGO; inhibition, % at 10 µM; 2,400 compounds, 55% hits; AID 488928;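 active means drop in membrane potential signal beyond 5 SD of the control wells in both duplicate plates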;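 further: TRPC4 counter screen for TRPC6 hits run under conditions tuned for TRPC6 not TRPC4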
TRPC6 inh conf = mouse TRPC6 channel inhibitors, confirmation, HEK293 cells, membrane potential dye, duplicate; AID 488960, 2010; ACh-evoked depolarization; 3,300 compounds, 43% hits; inhibition, % at 10 µM; shares compounds with TRPC6 inhibitor;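 active means fluorescence ratio falls more than 5 SD below the full-stimulation control mean, in both duplicate runs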;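 further: integrated fluorescence ratio of peak minus minimum over baseline after agonist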
TRPC6 act confirm = mouse TRPC6 channel activators, confirmation, HEK293 cells, membrane potential dye, duplicate; HEK293-TRPC6 membrane potential dye fluorescence, FDSS; 2,800 compounds, 11% hits; shares compounds with TRPC6 inhibitor; activation, % at 10 µM;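 active means ratio signal rise beyond 5 SD above unstimulated control wells' mean, seen in both duplicate runs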
Numbers stand for hits. Sampled rows, rich in hits. Any-hit rate of the full collection: about 2.3%.

`NC(=O)Cn1c(=O)n(Cc2ccccc2)c(=O)c2cccnc21` gave TRPC6 inhibitor inactive, TRPC4 block inactive, FID counter inactive, TRPC4 potent inactive, TRPC6 activator inactive and TRPC4 agonist inactive.
CCOc1cc(S(=O)(=O)N2CCN(C(=O)c3ccco3)CC2)ccc1F was read as TRPC6 inhibitor -5.7, TRPC4 block inactive, FID counter inactive, TRPC4 potent 22, TRPC6 activator inactive, TRPC4 agonist inactive, HEK293 MPD ctr-2 inactive, HEK293 MPD ctr 2-2 inactive, TRPC4 ctr mod 42.0%, TRPC4/MOR inh 2 inactive and TRPC6 inh conf 37.5%.
`NCC(O)COCCC12CC3CC(CC(C3)C1)C2` (configuration not stated) gave TRPC6 inhibitor inactive, TRPC4 block inactive, FID counter inactive, TRPC4 potent inactive, TRPC6 activator inactive and TRPC4 agonist inactive.
`Cc1oc2cc3oc(=O)c(CCC(=O)N(C)CC(=O)O)c(C)c3cc2c1C` gave TRPC6 inhibitor inactive, TRPC4 block inactive, FID counter inactive, TRPC4 potent inactive, TRPC6 activator inactive and TRPC4 agonist inactive.
Cc1ccc(-c2nc(NCCN3CCOCC3)c3ccccc3n2)cc1 was read as TRPC6 inhibitor -6.2, TRPC4 block inactive, FID counter 46, TRPC4 potent inactive, TRPC6 activator inactive, TRPC4 agonist inactive, HEK293 MPD ctr-2 -210%, HEK293 MPD ctr 2-2 inactive, TRPC4 ctr mod -38%, TRPC4/MOR inh 2 74%, TRPC6 inh conf 62% and TRPC6 act confirm inactive.
CCCCN(CCCNc1ncnc2nc[nH]c12)c1ccccc1 was read as TRPC6 inhibitor inactive, TRPC4 block inactive, FID counter inactive, TRPC4 potent inactive, TRPC6 activator inactive and TRPC4 agonist inactive.
COC(=O)c1ccc(NC2(C#N)C(=O)Nc3ccccc32)cc1 (configuration not stated) was read as TRPC6 inhibitor -8.5, TRPC4 block inactive, FID counter inactive, TRPC4 potent inactive, TRPC6 activator inactive, TRPC4 agonist inactive, TRPC4 spec 2 inactive, TRPC4 spec inactive, HEK293 MPD ctr 2-1 inactive, HEK293 MPD ctr-1 inactive and TRPC6 inh conf 88%.
Screening CC1CCN(Cc2ccc(NC(=O)C3CCN(c4nnc(-n5cccc5)s4)CC3)cc2)CC1 returned TRPC6 inhibitor -7.8, TRPC4 block inactive, FID counter inactive, TRPC4 potent inactive, TRPC6 activator inactive, TRPC4 agonist inactive, TRPC4 spec 2 71%, TRPC4 spec inactive, HEK293 MPD ctr 2-1 inactive, HEK293 MPD ctr-1 inactive, TRPC6 inh conf inactive and TRPC6 act confirm inactive.
`CCOC(=O)c1c[nH]c2c(C)cc(C)cc2c1=O` gave TRPC6 inhibitor inactive, TRPC4 block inactive, FID counter inactive, TRPC4 potent inactive, TRPC6 activator inactive and TRPC4 agonist inactive.
Screening Cn1nnnc1SCCNCc1cc(Cl)ccc1OCc1ccccc1 returned TRPC6 inhibitor inactive, TRPC4 block inactive, FID counter inactive, TRPC4 potent inactive, TRPC6 activator inactive and TRPC4 agonist inactive.
Screening Clc1cccc(Cl)c1COc1ccccn1 returned TRPC6 inhibitor inactive, TRPC4 block inactive, FID counter inactive, TRPC4 potent inactive, TRPC6 activator inactive and TRPC4 agonist inactive.
Screening CCc1nc2ccc(F)cc2c(C(=O)NC2CCCCC2C)c1C (configuration not stated) returned TRPC6 inhibitor inactive, TRPC4 block inactive, FID counter inactive, TRPC4 potent inactive, TRPC6 activator 14, TRPC4 agonist inactive, HEK293 MPD ctr-2 428%, HEK293 MPD ctr 2-2 inactive, TRPC4 ctr mod 86%, TRPC4/MOR inh 2 44% and TRPC6 act confirm 171%.
Screening COc1ccc(CCn2nc(C)c([N+](=O)[O-])c2C)cc1 returned TRPC6 inhibitor -5.2, TRPC4 block inactive, FID counter inactive, TRPC4 potent inactive, TRPC6 activator inactive, TRPC4 agonist inactive, HEK293 MPD ctr-2 inactive, HEK293 MPD ctr 2-2 inactive, TRPC4 ctr mod 20%, TRPC4/MOR inh 2 inactive and TRPC6 inh conf inactive.
